Calls of active or inactive are those of the source. The rule behind the calls is not given here.
What was measured:
[1] = system: U-87 MG; experiment: Cytotoxicity against human U87 cells assessed as reduction in cell proliferation by phase contrast microscopic analysis; type: functional, cell-based; settings: U-87MG ATCC
[2] = system: U-87 MG; experiment: Cell cycle arrest in human U87 cells assessed as change in PCNA gene expression at cytotoxic IC50 measured after 48 hrs […] relative to control; type: functional, U-87MG ATCC
Procedure, shortened: (§1)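 U87 expression profiling. Cells incubated 48hrs at 37°C, 5% CO₂ with the IC₅₀ concentration, alongside a cisplatin and an untreated control, in triplicate. RNA was isolated by one common protocol and profiled. DEGs were called with DESeq2 (q < 0.05, fold change > 1.5) and expressed as fold change versus untreated.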

[3] = system: U-87 MG; experiment: Cell cycle arrest in human U87 cells assessed as change in GADD45A gene expression at cytotoxic IC50 measured after 48 hrs […] relative to control; type: functional, U-87MG ATCC; procedure, shortened: as §1
[4] = system: U-87 MG; experiment: Cell cycle arrest in human U87 cells assessed as change in CDK6 gene expression at cytotoxic IC50 measured after 48 hrs […] relative to control; type: functional, U-87MG ATCC; procedure, shortened: as §1
[5] = system: U-87 MG; experiment: Cell cycle arrest in human U87 cells assessed as change in CDK4 gene expression at cytotoxic IC50 measured after 48 hrs […] relative to control; type: functional, U-87MG ATCC; procedure, shortened: as §1
[6] = system: U-87 MG; experiment: Cell cycle arrest in human U87 cells assessed as change in PKMYT1 gene expression at cytotoxic IC50 measured after 48 hrs […] relative to control; type: functional, U-87MG ATCC; procedure, shortened: as §1
[7] = system: U-87 MG; experiment: Induction of DNA damage in human U87 cells assessed as change in SFN gene expression at cytotoxic IC50 measured after 48 hrs […] relative to control; type: functional, U-87MG ATCC
Procedure, shortened: (§2)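 U87 cells grown in MEM with 10% FBS at 37°C, 5% CO2. Cells exposed to IC50 of test compound for 48 hrs, alongside untreated and cisplatin controls, each condition in triplicate. RNA isolated and profiled; differential expression called with DESeq2 (q-value < 0.05, fold change > 1.5), fold change versus untreated.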

[8] = system: U-87 MG; experiment: Induction of DNA damage in human U87 cells assessed as change in E2F7 gene expression at cytotoxic IC50 measured after 48 hrs […] relative to control; type: functional, U-87MG ATCC; procedure, shortened: as §1
[9] = system: U-87 MG; experiment: Induction of DNA damage in human U87 cells assessed as change in CDKN1A gene expression at cytotoxic IC50 measured after 48 hrs […] relative to control; type: functional, U-87MG ATCC; procedure, shortened: as §1
[10] = system: U-87 MG; experiment: Induction of DNA damage in human U87 cells assessed as change in PLK2 gene expression at cytotoxic IC50 measured after 48 hrs […] relative to control; type: functional, U-87MG ATCC; procedure, shortened: as §1
[11] = system: U-87 MG; experiment: Induction of apoptosis in human U87 cells assessed as change in ITPR1 gene expression at cytotoxic IC50 measured after 48 hrs […] relative to control; type: functional, U-87MG ATCC; procedure, shortened: as §2
[12] = system: U-87 MG; experiment: Induction of apoptosis in human U87 cells assessed as change in TUBA4A gene expression at cytotoxic IC50 measured after 48 hrs by […] relative to control; type: functional, U-87MG ATCC; procedure, shortened: as §2
[13] = system: U-87 MG; experiment: Induction of apoptosis in human U87 cells assessed as decrease in caspase-3/7 activation at cytotoxic IC50 measured after 5 hrs by caspase-glo 3/7 luminescence assay relative to control; type: functional, U-87MG ATCC; set-up: scale not given: the % may be the effect or the level left
Procedure, shortened: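 Cells grown overnight in 96-well format, then given IC50 for 5 hrs at 37°C, 5% CO2, with negative, positive and blank (medium+DMSO+dye) wells. Equilibrated 30 min at room temperature, Caspase-Glo 3/7 reagent added 1:1 in the dark, luminescence read at 1 hr. Fold change = (test−blank)/(control−blank). Triplicate measurements, at least two independent experiments.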

[14] = Inhibition of RTK/PI3K/AKT/mTOR signaling in human U87 cells assessed as down regulation of GPATCH11 gene expression at cytotoxic IC50 measured after 48 hrs relative to control; type: cell-based; settings: U-87MG ATCC; procedure, shortened: as §2
[15] = Inhibition of RTK/PI3K/AKT/mTOR signaling in human U87 cells assessed as down regulation of DTL gene expression at cytotoxic IC50 measured after 48 hrs relative to control; type: cell-based; settings: U-87MG ATCC; procedure, shortened: as §2
[16] = Inhibition of RTK/PI3K/AKT/mTOR signaling in human U87 cells assessed as down regulation of FAM222A gene expression at cytotoxic IC50 measured after 48 hrs relative to control; type: cell-based; settings: U-87MG ATCC; procedure, shortened: as §2
[17] = Inhibition of RTK/PI3K/AKT/mTOR signaling in human U87 cells assessed as down regulation of TAF13 gene expression at cytotoxic IC50 measured after 48 hrs relative to control; type: cell-based; settings: U-87MG ATCC
Procedure, shortened: (§3)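 Cells were exposed for 48hrs at 37°C in humidified 5% CO₂ to the compound at its previously determined IC₅₀, with Cisplatin at its IC₅₀ and an untreated negative control alongside. Each condition was run in triplicate. RNA was isolated from all samples by the same protocol. Genes were called differentially expressed by DESeq2 at q-value < 0.05 and fold change > 1.5.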

[18] = Inhibition of RTK/PI3K/AKT/mTOR signaling in human U87 cells assessed as down regulation of PHIP gene expression at cytotoxic IC50 measured after 48 hrs relative to control; type: cell-based; settings: U-87MG ATCC; procedure, shortened: as §3
[19] = Inhibition of RTK/PI3K/AKT/mTOR signaling in human U87 cells assessed as down regulation of ZNF106 gene expression at cytotoxic IC50 measured after 48 hrs relative to control; type: cell-based; settings: U-87MG ATCC; procedure, shortened: as §3
[20] = Inhibition of RTK/PI3K/AKT/mTOR signaling in human U87 cells assessed as down regulation of USP47 gene expression at cytotoxic IC50 measured after 48 hrs relative to control; type: cell-based; settings: U-87MG ATCC; procedure, shortened: as §3
[21] = Inhibition of RTK/PI3K/AKT/mTOR signaling in human U87 cells assessed as down regulation of NFIL3 gene expression at cytotoxic IC50 measured after 48 hrs relative to control; type: cell-based; settings: U-87MG ATCC; procedure, shortened: as §3
[22] = Inhibition of RTK/PI3K/AKT/mTOR signaling in human U87 cells assessed as up regulation of UPK1A-AS1 gene expression at cytotoxic IC50 measured after 48 hrs relative to control; type: cell-based; settings: U-87MG ATCC
[23] = Inhibition of RTK/PI3K/AKT/mTOR signaling in human U87 cells assessed as up regulation of PLD6 gene expression at cytotoxic IC50 measured after 48 hrs relative to control; type: cell-based; settings: U-87MG ATCC; procedure, shortened: as §3
[24] = Inhibition of RTK/PI3K/AKT/mTOR signaling in human U87 cells assessed as up regulation of keratinocyte associated protein 3 gene expression at cytotoxic IC50 measured after 48 hrs relative to control; type: cell-based
[25] = Inhibition of RTK/PI3K/AKT/mTOR signaling in human U87 cells assessed as up regulation of macrophage stimulating 1 receptor gene expression at cytotoxic IC50 measured after 48 hrs relative to control; type: cell-based
[26] = Inhibition of RTK/PI3K/AKT/mTOR signaling in human U87 cells assessed as up regulation of fibroblast growth factor 19 gene expression at cytotoxic IC50 measured after 48 hrs relative to control; type: cell-based
[27] = Inhibition of RTK/PI3K/AKT/mTOR signaling in human U87 cells assessed as up regulation of phosphofructokinase, platelet gene expression at cytotoxic IC50 measured after 48 hrs relative to control; type: cell-based
[28] = Inhibition of RTK/PI3K/AKT/mTOR signaling in human U87 cells assessed as up regulation of MYC gene expression at cytotoxic IC50 measured after 48 hrs relative to control; type: cell-based; settings: U-87MG ATCC; procedure, shortened: as §3

CC(=O)C(=NNc1ccccc1C#N)C(C)=O
Activity [1]: Active
fold change (FC) [2]: 1.668
fold change (FC) [3]: -0.9679
fold change (FC) [4]: -1.311
fold change (FC) [5]: 1.499
fold change (FC) [6]: 1.852
fold change (FC) [7]: 1.949
fold change (FC) [8]: 2.057
fold change (FC) [9]: 1.296
fold change (FC) [10]: 1.28
log2FC [11]: -3.437
log2FC [12]: 1.583
Activity [13]: 60.2%
log2FC [14]: -1.69
log2FC [15]: -1.56
log2FC [16]: -1.4
log2FC [17]: -1.05
log2FC [18]: -0.753
log2FC [19]: -0.749
log2FC [20]: -0.615
log2FC [21]: -0.44
log2FC [22]: 2.69
log2FC [23]: 1.77
log2FC [24]: 1.03
log2FC [25]: 0.723
log2FC [26]: 0.722
log2FC [27]: 0.662
log2FC [28]: 0.54

From ChEMBL document CHEMBL4316593 (Eur J Med Chem, 2019)
